{"data": "Measurements from different studies", "effect on": "cell growth or viability", "note": "Each line is one published result; the experiments were not run side by side."}
{"SMILES": "Nc1nc2sc(CCCCCc3ccc(C(=O)N[C@@H](CCC(=O)O)C(=O)O)cc3)cc2c(=O)[nH]1", "cell line": "R2/PCFT4", "time": "96 h", "pH": "pH 7.2", "IC50": "> 1000 nM"}
{"SMILES": "C=CCNC1=C2C[C@@H](C)C[C@H](OC)[C@H](O)[C@@H](C)/C=C(\\C)[C@H](OC(N)=O)[C@@H](OC)/C=C\\C=C(/C)C(=O)NC(=CC1=O)C2=O", "cell line": "HUVEC", "method": "MTT", "IC50": "1200 nM"}
{"SMILES": "COc1cc(-c2ncn(/C=C\\C(=O)OC(C)C)n2)cc(C(F)(F)F)c1", "cell line": "MEG-01", "time": "72 h", "IC50": "83 nM"}
{"SMILES": "Nc1ccn([C@@H]2O[C@H](CO)[C@@H](O)C2(F)F)c(=O)n1", "cell line": "HFF-1", "method": "MTT", "IC50": "14400 nM"}
{"SMILES": "Nc1nc2sc(CCCCCCc3ccc(C(=O)N[C@@H](CCC(=O)O)C(=O)O)cc3)cc2c(=O)[nH]1", "cell line": "R2/PCFT4", "time": "96 h", "pH": "pH 7.2", "IC50": "> 1000 nM"}
{"SMILES": "CCCON(Cc1ccc(C(=O)NO)cc1)C(=O)Nc1ccc(N(C)C)cc1", "cell line": "HAL-01", "method": "ATP luminescence", "time": "72 h", "IC50": "13800 nM"}
{"SMILES": "COc1cc(/C=C/C(=O)CC(=O)/C=C/c2ccc(O)c(OC)c2)ccc1O", "cell line": "HUVEC", "method": "MTT", "time": "48 h", "IC50": "10.3 µg/mL"}
{"SMILES": "Nc1nc2sc(CCc3ccc(C(=O)N[C@@H](CCC(=O)O)C(=O)O)cc3)cc2c(=O)[nH]1", "cell line": "R2/PCFT4", "time": "96 h", "pH": "pH 7.2", "IC50": "> 1000 nM"}
{"SMILES": "CC(C)C[C@H](NC(=O)[C@H](Cc1ccccc1)NC(=O)c1cnccn1)B(O)O", "cell line": "Ishikawa", "method": "ATP luminescence", "IC50": "7.1 nM"}
{"SMILES": "CCOc1cc(-c2nc3ccc(C)cc3[nH]2)ccc1O", "cell line": "C26", "method": "MTT", "time": "48 h", "IC50": "32800 nM"}
{"SMILES": "COc1cc(Nc2nccc(-c3cnn4nc(OC)ccc34)n2)cc(C(F)(F)F)c1", "cell line": "HCC38", "method": "ATP luminescence", "IC50": "930 nM"}
{"SMILES": "CCCON(Cc1ccc(C(=O)NO)cc1)C(=O)Nc1ccccc1", "cell line": "HAL-01", "method": "ATP luminescence", "time": "72 h", "IC50": "6650 nM"}
{"SMILES": "O=c1[nH]cc(F)c(=O)[nH]1", "cell line": "HUVEC", "method": "MTT", "time": "48 h", "IC50": "> 50000 nM"}
{"SMILES": "Cn1cc(-c2ccc3c(c2)ncn3-c2ccc(CC(=O)Nc3cc(C(C)(C)C)on3)cc2)cn1", "cell line": "NIH3T3", "IC50": "34.4 nM"}
